Calls of active or inactive are those of the source. The calls are words filed in the database; no cut-off is given here.
Experiments:
[1] = species on record: Cavia porcellus; assay: Percent inhibition of the LTE4- induced contraction of guinea pig tracheal spirals at the concentration of 3.3 uM; type: functional; settings: Trachea
Procedure, shortened: (§1)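 Guinea pig trachea cut into spiral strips, each trachea split into paired sections. Tissue bath at 37 °C in modified Krebs buffer gassed with 95% O2/5% CO2, 2 g resting tension, 60 min stabilization. After reproducible responses to 10 nM LTE4, compound was added for 10 min, then LTE4 challenge repeated. Percent inhibition is the 2nd vs 3rd response, adjusted by subtracting the vehicle-treated paired section. Paired t test, p < 0.05.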

[2] = test system: Cysteinyl leukotriene receptor (Cavia porcellus); assay: Inhibition of the LTE4- induced contraction of guinea pig tracheal spirals at 10 uM; Not significant.; settings: Trachea
[3] = test system: Cysteinyl leukotriene receptor (Cavia porcellus); assay: Inhibition of the LTE4- induced contraction of guinea pig tracheal spirals at 10 uM.; settings: Trachea
[4] = species on record: Cavia porcellus; assay: Percent inhibition of the LTE4- induced contraction of guinea pig tracheal spirals at the concentration of 1 uM; type: functional; settings: Trachea; procedure, shortened: as §1
[5] = species on record: Cavia porcellus; assay: Percent inhibition of the LTE4- induced contraction of guinea pig tracheal spirals at the concentration of 0.1 uM; type: functional; settings: Trachea; procedure, shortened: as §1
[6] = species on record: Cavia porcellus; assay: Percent inhibition of the LTE4- induced contraction of guinea pig tracheal spirals at the concentration of 0.33 uM; type: functional; settings: Trachea; procedure, shortened: as §1
[7] = species on record: Cavia porcellus; assay: Percent inhibition of the LTE4- induced contraction of guinea pig tracheal spirals at the concentration of 5 uM; type: functional; settings: Trachea; procedure, shortened: as §1
[8] = pKB value of the compound
Procedure, shortened: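 Guinea pig tracheal strips at 37 °C in Krebs buffer. Cumulative LTE4 concentration-response curves were built in log increments, with responses expressed as % of the maximum to 30 µM carbachol. Antagonist was incubated 30 min before the curve, with vehicle on paired controls. EC50 came from linear regression. KB = [antagonist]/(dose ratio − 1) by the Furchgott method. One curve per tissue.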

[9] = Selectivity ratio of the compound; type: functional
[10] = species on record: Cavia porcellus; assay: Percent inhibition of the LTE4- induced contraction of guinea pig tracheal spirals at the concentration of 1.0 uM; type: functional; settings: Trachea; procedure, shortened: as §1
[11] = species on record: Cavia porcellus; assay: Percent inhibition of the LTE4- induced contraction of guinea pig tracheal spirals at the concentration of 0 uM; Not significant; type: functional; settings: Trachea; procedure, shortened: as §1
[12] = species on record: Cavia porcellus; assay: Percent inhibition of the LTE4- induced contraction of guinea pig tracheal spirals at concentration of 10 uM; Not significant; type: functional; settings: Trachea; procedure, shortened: as §1
[13] = species on record: Cavia porcellus; assay: Percent inhibition of the BaCl2 - induced contraction of guinea pig tracheal spirals at concentration of 100 uM; type: functional; settings: Trachea
Procedure, shortened: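 Guinea pig tracheal strips contracted with barium chloride. Compound was tested at 100 µM, and the read-out is percent inhibition of the BaCl2-induced contraction.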

COc1cc(C(=O)O)ccc1Cn1ccc2ccc(NC(=O)NC(C)(C)C)cc21
inhibition at 3.3 µM [1]: 24%

CCCCCC(=O)Nc1ccc2cn(Cc3ccccc3C(=O)O)nc2c1
inhibition [2]: inactive

COc1cc(C(=O)O)ccc1Cn1ccc2ccc(NC(=O)Cc3ccc(C)cc3)cc21
inhibition [3]: 29%

CCCCC(C(=O)Nc1ccc2ccn(Cc3ccc(C(=O)O)cc3OC)c2c1)c1ccccc1 (configuration not stated)
inhibition [3]: 34%

COc1cc(C(=O)O)ccc1Cn1ccc2ccc(NC(=O)C3CCCC3)cc21
inhibition at 1 µM [4]: 58%

COc1cc(C(=O)O)ccc1Cn1ccc2ccc(NC(=O)C(c3ccccc3)c3ccccc3)cc21
inhibition at 3.3 µM [1]: 38%

CCCCCC(=O)Nc1ccc2cn(Cc3ccc(C(=O)O)cc3)nc2c1
inhibition [2]: inactive

COc1cc(C(=O)O)ccc1Cn1ccc2ccc(NC(=O)CC3CCCC3)cc21
inhibition at 0.1 µM [5]: 34%

CCCCCC(=O)Nc1cccc2c1ccn2Cc1ccc(C(=O)O)cc1OC
inhibition [3]: 29%

CCC(C(=O)Nc1ccc2ccn(Cc3ccc(C(=O)O)cc3OC)c2c1)C1CCCCC1 (configuration not stated)
inhibition at 0.33 µM [6]: 18%

CCN(CC)C(=O)Nc1ccc2ccn(Cc3ccc(C(=O)O)cc3OC)c2c1
inhibition [3]: 19%

C/C=C/C=C/C(=O)Nc1ccc2ccn(Cc3ccc(C(=O)O)cc3OC)c2c1
inhibition at 5 µM [7]: 28%

CCCc1c(OCc2ccc(C(=O)O)cc2OC)ccc(C(C)=O)c1O
pKB [8]: 6.4
Selectivity ratio [9]: 50
inhibition at 1 µM [4]: 38%

COc1cc(C(=O)O)ccc1Cn1ccc2ccc(NC(=O)CCCCCCC(=O)O)cc21
inhibition [2]: inactive

CCCCOC(=O)Nc1ccc2cn(Cc3ccc(C(=O)O)cc3OC)nc2c1
inhibition [3]: 50%

CCCCCCOC(=O)Nc1ccc2ccn(Cc3ccc(C(=O)O)cc3OC)c2c1
inhibition at 1 µM [10]: 30%

COc1cc(C(=O)O)ccc1Cn1ccc2ccc(NC(=O)CCCCCNC(C)=O)cc21
inhibition [2]: inactive

COc1cc(C(=O)O)ccc1Cn1ccc2ccc(NC(=O)C(OC)c3ccccc3)cc21 (configuration not stated)
inhibition at 3.3 µM [1]: 52%

COc1cc(C(=O)O)ccc1Cn1ccc2ccc(NC(C)=O)cc21
inhibition [11]: inactive

COc1cc(C(=O)O)ccc1Cn1ccc2ccc(NC(=O)C(c3ccccc3)C3CCCC3)cc21 (configuration not stated)
inhibition at 1 µM [10]: 27%

COc1cc(C(=O)O)ccc1Cn1ccc2ccc(NC(=O)CC3CCCCC3)cc21
inhibition at 0.33 µM [6]: 53%

CCCCCC(=O)N(C)c1ccc2ccn(Cc3ccc(C(=O)O)cc3OC)c2c1
inhibition [2]: inactive

COC(=O)Nc1ccc2ccn(Cc3ccc(C(=O)O)cc3OC)c2c1
inhibition [2]: inactive

CCCCCC(=O)Nc1ccc2cnn(Cc3ccccc3C(=O)O)c2c1
inhibition [2]: inactive

CCCCCCNc1ccc2ccn(Cc3ccc(C(=O)O)cc3OC)c2c1
inhibition [3]: 52%

COc1cc(C(=O)O)ccc1Cn1ccc2ccc(NC(=O)OC3CC=CCC3)cc21 (configuration not stated)
inhibition at 1 µM [10]: 47%

COc1cc(C(=O)O)ccc1Cn1ccc2ccc(NC(=O)Cc3ccccc3)cc21
inhibition at 5 µM [7]: 71%

CCCCNC(=O)Nc1ccc2ccn(Cc3ccc(C(=O)O)cc3OC)c2c1
inhibition at 1 µM [4]: 39%

COc1cc(C(=O)O)ccc1Cn1ccc2ccc(NC(=O)Cc3ccc(C(F)(F)F)cc3)cc21
inhibition [3]: 13%

COc1cc(C(=O)O)ccc1Cn1ccc2ccc(NC(=O)c3ccccc3)cc21
inhibition [3]: 14%

COc1cc(C(=O)O)ccc1Cn1ccc2ccc(NC(=O)CCCC(C)=O)cc21
inhibition [2]: inactive

COc1cc(C(=O)O)ccc1Cn1ccc2ccc(NC(=O)OC3CCOC3)cc21 (configuration not stated)
inhibition at 3.3 µM [1]: 70%

CCCCN(C)C(=O)Nc1ccc2ccn(Cc3ccc(C(=O)O)cc3OC)c2c1
inhibition [2]: inactive

COc1cc(C(=O)O)ccc1Cn1ccc2ccc(NC(=O)NC3CCCCC3)cc21
inhibition at 3.3 µM [1]: 34%

CCCCCCOc1ccc(COc2ccccc2C(=O)O)cc1
pKB [8]: 5.1
inhibition at 5 µM [7]: 40%
Selectivity ratio [9]: 10

COc1cc(C(=O)O)ccc1Cn1ccc2ccc(NC(=O)Cc3ccc4ccccc4c3)cc21
inhibition [2]: inactive

CCCCCC(=O)Nc1ccc2c(cnn2Cc2ccccc2C(=O)O)c1
inhibition [2]: inactive

CCCC(C(=O)Nc1ccc2ccn(Cc3ccc(C(=O)O)cc3OC)c2c1)C1CCCC1 (configuration not stated)
inhibition at 1 µM [10]: 62%

COc1cc(C(=O)O)ccc1Cn1ccc2ccc(NC(=O)Nc3ccccc3)cc21
inhibition [2]: inactive

COc1cc(C(=O)O)ccc1Cn1ccc2ccc(NC(=O)OC3CCC3)cc21
inhibition at 0.1 µM [5]: 27%

CCC(C(=O)Nc1ccc2cn(Cc3ccc(C(=O)O)cc3OC)nc2c1)c1ccccc1 (configuration not stated)
inhibition [3]: 22%

CCCC/N=C(\S)Nc1ccc2ccn(Cc3ccc(C(=O)O)cc3OC)c2c1
inhibition [3]: 18%

COc1cc(C(=O)O)ccc1Cn1ccc2ccc(NC(=O)C(C)c3ccccc3)cc21 (configuration not stated)
inhibition at 3.3 µM [1]: 59%

CCCC(=O)Nc1ccc2ccn(Cc3ccc(C(=O)O)cc3OC)c2c1
inhibition at 5 µM [7]: 42%

COc1cc(C(=O)O)ccc1Cn1ccc2ccc(NC(=O)CCCc3ccccc3)cc21
inhibition [3]: 73%

COc1cc(C(=O)O)ccc1Cn1ccc2ccc(NC(=O)Cc3ccc(-c4ccccc4)cc3)cc21
inhibition [2]: inactive

CCCCCC(=O)Nc1ccc2nn(Cc3ccccc3C(=O)O)cc2c1
inhibition [3]: 13%

COc1cc(C(=O)O)ccc1Cn1ccc2ccc(NC(=O)OC(C)(C)C)cc21
inhibition at 3.3 µM [1]: 10%

COc1cc(C(=O)O)ccc1Cn1ccc2ccc(NC(=O)CCc3ccccc3)cc21
inhibition [3]: 62%

CCCCCC(=O)Nc1cccc2cnn(Cc3ccc(C(=O)O)cc3OC)c12
inhibition [12]: inactive

COc1cc(C(=O)O)ccc1Cn1ccc2ccc(NC(=O)OC(C)C)cc21
inhibition at 0.33 µM [6]: 24%

COc1cc(C(=O)O)ccc1Cn1ccc2ccc(NC(=O)NCc3ccccc3)cc21
inhibition [3]: 57%

COc1cc(C(=O)O)ccc1Cn1ncc2ccc(NC(=O)CC3CCCC3)cc21
inhibition at 0.1 µM [5]: 83%

CCCCCCCC(=O)Nc1ccc2ccn(Cc3ccc(C(=O)O)cc3OC)c2c1
inhibition at 5 µM [7]: 53%

COc1cc(C(=O)O)ccc1Cn1ccc2ccc(NC(=O)NC3CCCC3)cc21
inhibition at 1 µM [4]: 73%

COc1cc(C(=O)O)ccc1Cn1ccc2ccc(NC(=O)C(C)(C)c3ccccc3)cc21
inhibition at 3.3 µM [1]: 23%

COc1cc(C(=O)O)ccc1Cn1ccc2ccc(NC(=O)Cc3ccc(Cl)cc3)cc21
inhibition [3]: 44%

CCCCCC(=O)Nc1ccc2c(cnn2Cc2ccc(C(=O)O)cc2)c1
inhibition [2]: inactive

CCCCCCNC(=O)Nc1ccc2ccn(Cc3ccc(C(=O)O)cc3OC)c2c1
inhibition at 3.3 µM [1]: 51%

CCCCCCCCCC(=O)Nc1ccc2ccn(Cc3ccc(C(=O)O)cc3OC)c2c1
inhibition [2]: inactive

COc1cc(C(=O)O)ccc1Cn1ncc2ccc(NC(=O)OC3CCCC3)cc21
inhibition at 100 µM [13]: 44%
inhibition at 0.1 µM [5]: 65%

COc1cc(C(=O)O)ccc1Cn1ccc2ccc(NC(=O)Cc3ccc(OC)c(OC)c3)cc21
inhibition [2]: inactive

CCC(C(=O)Nc1ccc2ccn(Cc3ccc(C(=O)O)cc3OC)c2c1)c1ccccc1 (configuration not stated)
inhibition at 1 µM [4]: 65%

COc1cc(C(=O)O)ccc1Cn1ccc2ccc(NC(=O)C(F)(F)C(F)(F)C(F)(F)F)cc21
inhibition [3]: 40%

COc1cc(C(=O)O)ccc1Cn1ccc2ccc(NC(=O)Nc3ccccc3C(F)(F)F)cc21
inhibition [3]: 42%

CCCCC(CC)C(=O)Nc1ccc2ccn(Cc3ccc(C(=O)O)cc3OC)c2c1 (configuration not stated)
inhibition at 1 µM [4]: 59%

C#CCCC(=O)Nc1ccc2ccn(Cc3ccc(C(=O)O)cc3OC)c2c1
inhibition [3]: 47%

COc1cc(C(=O)O)ccc1Cn1ccc2ccc(NC(=O)Cc3cccs3)cc21
inhibition [3]: 77%

COc1cc(C(=O)O)ccc1Cn1ccc2ccc(NS(=O)(=O)Cc3ccccc3)cc21
inhibition [2]: inactive

CCCCCC(=O)Nc1ccc2nn(Cc3ccc(C(=O)O)cc3)cc2c1
inhibition [2]: inactive

CCCCCC(=O)Nc1ccc2cnn(Cc3ccc(C(=O)O)cc3)c2c1
inhibition [3]: 62%

CCC(CC)OC(=O)Nc1ccc2ccn(Cc3ccc(C(=O)O)cc3OC)c2c1
inhibition at 0.33 µM [6]: 31%

Reference: ChEMBL document CHEMBL1125163, “Evolution of a series of peptidoleukotriene antagonists: synthesis and structure-activity relationships of 1,6-disubstituted indoles and indazoles” (J Med Chem, 1990)
